Reference: ChEMBL document CHEMBL2176925, “Novel ¹⁸F-labeled benzoxazole derivatives as potential positron emission tomography probes for imaging of cerebral β-amyloid plaques in Alzheimer's disease” (J Med Chem, 2012)
The source made the active and inactive calls. The rule behind the calls is not given here.

Legend:
[1] = tested on: Brain; experiment: Drug uptake in ddY mouse brain at 370 kBq/100 ul, iv at 60 mins by gamma-counting analysis; type: ADME, organism-based; settings: in vivo, 1 h
How it was run: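 Normal male ddY mice (5 weeks, 20−22 g, n = 5) received 370 kBq of tracer in 100 μL saline with 5% EtOH via tail vein. Mice were sacrificed at set times after injection, and organs were excised, weighed and γ-counted against diluted injectate aliquots. Values are %ID per gram, except stomach and intestine as %ID per organ, given as mean ± SD of 5 mice.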

[2] = Displacement of [125I]IMPY from amyloid beta (1 to 42) fibrils after 2 hrs by gamma-counting analysis
How it was run: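 Competition binding with aggregated Aβ1-42 fibrils (60 nM final) and [125I]IMPY. Inhibitors were tested at 10⁻⁵–10⁻¹⁰ M (in ethanol) in 0.2 M PBS, pH 7.4, 1 mL, for 2 h at 37 °C with shaking. Nonspecific binding was defined with 1 μM IMPY. Bound ligand was collected by GF/B filtration and γ-counted. Ki was derived from IC50 via Cheng–Prusoff.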

[3] = tested on: Brain; experiment: Ratio of drug uptake in brain at 2 mins to drug uptake in brain at 60 mins in ddY mouse at 370 kBq/100 ul, iv; type: ADME, organism-based; settings: in vivo
How it was run: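 Tail-vein injection of 370 kBq/100 μL (saline, 5% EtOH) into male ddY mice (5 weeks, 20−22 g, n = 5). Brain excised at 2 and 60 min, weighed and γ-counted against diluted injectate. Uptake is %ID/g, and the ratio is brain at 2 min divided by brain at 60 min.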

[4] = Displacement of [125I]TZDM from amyloid beta (1 to 40) fibrils
[5] = tested on: Brain; experiment: Drug uptake in ddY mouse brain at 370 kBq/100 ul, iv assessed per organ at 60 mins by gamma-counting analysis; type: ADME, organism-based; settings: in vivo, 1 h
[6] = n-Octanol-PBS buffer partition coefficient, log D of the compound at 370 kBq after 3 mins at pH 7.4; type: physicochemical
How it was run: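 For log D, tubes containing n-octanol and PBS were vortexed 3 min at room temperature and centrifuged 5 min at 3000 rpm. Weighed samples of the octanol (100 μL) and buffer (500 μL) layers were counted. Log D is the log of the ratio of counts per gram, octanol to PBS.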

[7] = tested on: Brain; experiment: Drug uptake in ddY mouse brain at 370 kBq/100 ul, iv assessed per organ at 2 mins by gamma-counting analysis; type: ADME, organism-based; settings: in vivo
[8] = tested on: Brain; experiment: Drug uptake in iv dosed ICR mouse brain; type: ADME, organism-based; settings: in vivo
[9] = tested on: Mus musculus; experiment: Binding affinity to amyloid beta plaque in transgenic C57BL6 mouse hippocampus expressing APP Swedish mutant at 40.7 MBq, iv after 30 mins by thioflavinS-staining method; type: functional, organism-based; design: dose or concentration left out as unconfirmed; settings: tested as the 18F-labelled form
How it was run: (§1)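 Ex vivo: Tg2576 (C57BL6, APPsw) mice, 18 months old, and age-matched wild-type mice. Each received 40.7 MBq of tracer in 100 μL saline with 5% EtOH iv via the femoral vein and was decapitated 30 min later. Brains were frozen in dry ice and cut into 20 μm sections. Sections were exposed to an imaging plate for 8 h, then the same sections were stained with thioflavin-S.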

[10] = tested on: Mus musculus; experiment: Binding affinity to amyloid beta plaque in transgenic C57BL6 mouse hippocampus expressing APP Swedish mutant/PSEN1 at 40.7 MBq, iv after 30 mins by autoradiographic analysis; type: functional, organism-based; settings: 40.7 M, tested as the 18F-labelled form
[11] = tested on: Mus musculus; experiment: Binding affinity to amyloid beta plaque in transgenic C57BL6 mouse cortex expressing APP Swedish mutant/PSEN1 at 40.7 MBq, iv after 30 mins by autoradiographic analysis; type: functional, organism-based; settings: 40.7 M, tested as the 18F-labelled form
[12] = species on record: Mus musculus; experiment: Binding affinity to amyloid beta plaques in transgenic C57BL6 mouse brain expressing APP Swedish mutant/PSEN1 at 370 kBq/100 ul after 1 hr by thioflavinS-staining method; type: tissue-based; settings: tested as the 18F-labelled form
How it was run: (§2)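 In vitro autoradiography on paraffin sections. Mouse: Tg C57BL6 APPswe/PSEN1 and wild-type, both 12 months old. Human: AD (person) and normal (person). Sections were deparaffinized through xylene and graded ethanol, held in PBS (0.2 M, pH 7.4) for 30 min, then incubated with tracer (370 kBq/100 μL) for 1 h at room temperature. Washes were 50% ethanol then water. Plates were exposed overnight. Plaques were confirmed by thioflavin-S or monoclonal Aβ1-42 antibody immunostaining.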

[13] = tested on: Mus musculus; experiment: Binding affinity to amyloid beta plaque in transgenic C57BL6 mouse cortex expressing APP Swedish mutant at 40.7 MBq, iv after 30 mins by thioflavinS-staining method; type: functional, organism-based; design: dose or concentration left out as unconfirmed; settings: tested as the 18F-labelled form; how it was run: as §1
[14] = species on record: Mus musculus; experiment: Binding affinity to amyloid beta plaques in transgenic C57BL6 mouse brain expressing APP Swedish mutant/PSEN1 at 370 kBq/100 ul after 1 hr by autoradiographic analysis; type: tissue-based; settings: tested as the 18F-labelled form; how it was run: as §2
[15] = target: Amyloid-beta precursor protein (Homo sapiens) (UniProt P05067); experiment: Binding affinity to amyloid beta plaques in […] brain at 370 kBq/100 ul after 1 hr by autoradiographic analysis; settings: tested as the 18F-labelled form; how it was run: as §2
[16] = target: Amyloid-beta precursor protein (Homo sapiens) (UniProt P05067); experiment: Binding affinity to amyloid beta plaques in […] brain at 370 kBq/100 ul after 1 hr by immunohistochemical staining method; settings: tested as the 18F-labelled form; how it was run: as §2

Chain of Amyloid-beta precursor protein (Homo sapiens) (P05067 whole entry): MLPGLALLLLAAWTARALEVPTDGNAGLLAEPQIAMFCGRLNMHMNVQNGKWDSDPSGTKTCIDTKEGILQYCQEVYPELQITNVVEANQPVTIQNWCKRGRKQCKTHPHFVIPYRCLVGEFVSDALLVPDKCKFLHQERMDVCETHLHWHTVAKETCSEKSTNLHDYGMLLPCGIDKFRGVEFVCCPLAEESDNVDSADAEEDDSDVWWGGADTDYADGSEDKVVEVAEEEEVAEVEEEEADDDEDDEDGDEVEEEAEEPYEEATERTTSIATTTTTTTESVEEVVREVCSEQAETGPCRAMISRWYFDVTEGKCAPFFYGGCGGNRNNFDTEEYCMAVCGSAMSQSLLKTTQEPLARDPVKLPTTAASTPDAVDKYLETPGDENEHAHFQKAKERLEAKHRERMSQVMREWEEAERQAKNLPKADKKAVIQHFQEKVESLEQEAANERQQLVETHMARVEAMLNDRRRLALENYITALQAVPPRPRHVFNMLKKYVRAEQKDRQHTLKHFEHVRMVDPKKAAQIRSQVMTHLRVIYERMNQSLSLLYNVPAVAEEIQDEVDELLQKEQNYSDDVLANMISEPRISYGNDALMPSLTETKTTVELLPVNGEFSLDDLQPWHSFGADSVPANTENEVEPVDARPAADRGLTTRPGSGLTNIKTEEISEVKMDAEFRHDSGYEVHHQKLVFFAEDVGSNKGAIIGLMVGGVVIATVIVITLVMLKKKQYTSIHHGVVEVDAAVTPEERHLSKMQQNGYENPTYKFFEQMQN

Row | SMILES | Ki [2] [nM] | Ratio [3] | Ki [4] [nM] | logD at 0.05 h [6] | Drug uptake [8] [%ID] | further results
1 | CNc1ccc(/C=C/c2ccc(OCCOCCOCC[18F])nc2)cc1 [FLORBETAPIR F 18] | 2.87 | 3.9 | – | – | – | Drug uptake [1]: 1.88 % ID/g
2 | CNc1ccc(-c2nc3cc(OCCOCCOCCF)ccc3o2)cc1 | 9.3 | – | – | – | – | Activity [9]: Active; Activity [10]: Active; Activity [11]: Active; Activity [12]: Active; Activity [13]: Active; Activity [14]: Active; Activity [15]: Active; Activity [16]: Active
3 | CNc1ccc(-c2cc3cc(OCCOCCOCC[18F])ccc3o2)cc1 | 3.9 | 2.11 | – | 3.73 | – | –
4 | CN(C)c1ccc(-c2cc3cc(OCCOCCOCC[18F])ccc3o2)cn1 | 1 | 2.11 | – | 2.32 | – | –
5 | CNc1ccc(-c2cc3cc(OCCOCCOCC[18F])ccc3o2)cn1 | 2.4 | 2.34 | – | 3.11 | – | –

More lines, main results first:

Row | Ki [2] [nM] | Ratio [3] | Ki [4] [nM] | logD at 0.05 h [6] | Drug uptake [8] [%ID] | SMILES | further results
6 | 0.8 | 1.13 | 0.8 | 2.09 | – | CN(C)c1ccc(-c2nc3ccc([125I])cc3o2)cc1 | Drug uptake [5]: 1.26 %ID; Drug uptake [7]: 1.43 %ID
7 | – | – | 0.4 | – | < 1.5 | CNc1ccc(-c2cc3cc([125I])ccc3o2)cc1 | –
8 | – | – | 0.4 | – | < 1.5 | CN(C)c1ccc(-c2cc3cc([125I])ccc3o2)cc1 | –
9 | – | – | 0.4 | – | < 1.5 | Oc1ccc(-c2cc3cc([125I])ccc3o2)cc1 | –
10 | – | – | 0.4 | – | < 1.5 | CN(C)c1ccc(-c2cc3ccc([125I])cc3o2)cc1 | –
11 | 3.9 | – | – | – | – | CN(C)c1ccc(-c2nc3cc(OCCOCCOCCF)ccc3o2)cc1 | Activity [9]: Active; Activity [10]: Active; Activity [11]: Active; Activity [12]: Active; Activity [13]: Active; Activity [14]: Active; Activity [15]: Active; Activity [16]: Active
12 | 2 | 1.03 | – | 2.94 | – | CN(C)c1ccc(-c2cc3cc(OCCOCCOCC[18F])ccc3o2)cc1 | –
